B1: Osa-1-4 twister ribozyme (parent)
chain: CCGCCUAACACUGCCAAUGCCGGUCCCAAGCCCGGAUAAAAGUGGAGGGGGCGG

Variants of: B1
Assay: self-cleavage, relative activity (ratio to wild type); higher = more cleavage; co-transcriptional
In short: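 A DNA template was synthesised for a 54-nucleotide twister ribozyme from Oryza sativa, with 97 % wild-type base and 1 % of each other base at each of the 48 positions downstream of the cleavage site. The ribozyme cleaved itself co-transcriptionally during 2 h of in vitro transcription at 37 °C. Reverse transcription with a template-switching oligonucleotide, PCR amplification and deep sequencing followed, and cleavage status came from reads with or without upstream sequence. Relative activity is the fraction cleaved normalised to wild type.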

Variant	self-cleavage
C27A G23C	0.03
C26U G54U	0.62
C26U G54A	0.38
C26U G54C	0.3
C27G U43G	0.06
C27G U43A	0.08
C27G U43C	0.06
C26U G44A	0.4
C26U G44U	0.71
C26U G44C	0.92
C27U C9U	0.1
C27U C9A	0.02
C27U C9G	0.09
C27A U12C	0.06
C27A U12A	0.07
C27A U12G	0.11
C26U G22U	0.74
C26U G22C	0.08
C26U G22A	0.91
C26G G49C	0.03
C26G G49U	0.04
C26G G49A	0.04
C27A G48A	0.04
C27A G48U	0.04

Variant	self-cleavage
C27A G48C	0.05
C27A G50U	0.1
C27A G50C	0.08
C27A G50A	0.22
C26G U43A	0.09
C26G U43G	0.07
C26G U43C	0.07
C27G C31G	0.06
C27G C31U	0.06
C27G C31A	0.01
C26U	0.98
C27U G35U	0.19
C27U G35A	0.31
C27U G35C	0.06
C27A U37C	0.32
C27A U37A	0.26
C27A U37G	0.42
C26G G50C	0.09
C26G G50U	0.09
C26G G50A	0.1
C26U G51C	0.07
C26U G51U	0.17
C26U G51A	0.45
C27G G30C	0.02

Variant	self-cleavage
C27G G30U	0.02
C27G G30A	0.02
C27G G22U	0.04
C27G G22C	0.03
C27G G22A	0.05
C26G G47A	0.05
C26G G47U	0.06
C26G G47C	0.04
C27G U37G	0.16
C27G U37C	0.1
C27G U37A	0.08
C26G G45A	0.05
C26G G45C	0.03
C26G G45U	0.02
C27G G23C	0.03
C27G G23U	0.02
C27G G23A	0.05
C27G C52A	0.08
C27G C52U	0.16
C27G C52G	0.14
C27A G51U	0.05
C27A G51A	0.1
C27A G51C	0.05
C27U G13C	0.01

Variant	self-cleavage
C27U G13A	0.04
C27U G13U	0.01
C27U G42A	0.08
C27G C32G	0.05
C27G C32A	0.02
C27G C32U	0.05
C26G G51C	0.05
C26G G51U	0.06
C26G G51A	0.1
C27A G30U	0.03
C27A G30C	0.03
C27A G30A	0.02
C27G G51A	0.05
C27G G51U	0.04
C27G G51C	0.02
C26G G35U	0.09
C26G G35C	0.07
C27A G54U	0.35
C27A G54C	0.11
C27A G54A	0.12
C27A U24A	0.04
C27A U24C	0.06
C27A U24G	0.02
C27G U18C	0.09

Variant	self-cleavage
C27G U18A	0.09
C27G U18G	0.17
C26G G42U	0.02
C26G G42C	0.05
C26G G42A	0.08
C27A G13C	0.01
C27A G13U	0.02
C27A G13A	0.03
C26U U18C	0.88
C26U U18G	0.93
C26U U18A	0.88
C27U C32G	0.05
C27U C32U	0.06
C27U C32A	0.04
C26G U37C	0.1
C26G U37A	0.09
C26G U37G	0.1
C27A U18A	0.27
C27A U18G	0.34
C27A U18C	0.26
C26G U24G	0.02
C26G U24A	0.04
C26G U24C	0.04
C26U C9G	0.24

Variant	self-cleavage
C26U C9U	0.55
C26U C9A	0.26
C27U G23U	0.03
C27U G23A	0.07
C27U G23C	0.03
C27A G42C	0.06
C27A G42A	0.08
C27A G42U	0.05
C27G G35A	0.12
C27G G35C	0.04
C27G G35U	0.1
C26U U43A	0.32
C26U U43C	0.14
C26U U43G	0.15
C26U U24A	0.06
C26U U24G	0.04
C26U U24C	0.07
C26G G44C	0.09
C26G G44U	0.08
C26G G44A	0.09
C27A G34A	0.18
C27A G34C	0.09
C27A G34U	0.17
C27A C9A	0.09

Variant	self-cleavage
C27A C9G	0.1
C27A C9U	0.07
C26U C52U	0.98
C26U C52A	0.71
C26U C52G	0.84
C27G G42U	0.02
C27G G42C	0.07
C27G G42A	0.06
C27U C52U	0.37
C27U C52A	0.21
C27U C52G	0.25
C27U G22A	0.12
C27U G22C	0.03
C27U G22U	0.06
C27G C33A	0.03
C27G C33G	0.05
C27G C33U	0.05
C26U G23C	0.04
C26U G23A	0.15
C26U G23U	0.04
C26U U37G	1.03
C26U U37C	1
C26U U37A	0.79

Source: the RNAGym collection of RNA variant scans (doi:10.1002/anie.201605470)
